Experimental data taken from ChEMBL document CHEMBL1124800, “9,11-epoxy-9-homoprosta-5-enoic acid analogues as thromboxane A2 receptor antagonists” (J Med Chem, 1990).
pIC50: −log10 of the molar value.

Columns and labels:
Homo sapiens [1] = species on record: Homo sapiens; assay: In vitro inhibition of aggregation of human platelet rich plasma induced by arachidonic acid; assay type: functional; conditions: read-out: I50
[2] = target: Thromboxane A2 receptor (Cavia porcellus); assay: Antagonistic activity against Thromboxane A2 receptor in guinea pig trachea in the presence of 9,11-azo-PGH2; conditions: read-out: I50
Cavia porcellus = species on record: Cavia porcellus; assay: Competitive antagonism of 11,9-epoxymethano-PGH2-induced contraction in guinea pig trachea; assay type: functional
Thromboxane A2 receptor = target: T1, Thromboxane A2 receptor (Rattus norvegicus, UniProt P34978); assay: Antagonistic activity against Thromboxane A2 receptor in rat aorta in the presence of 11,9-epoxymethano-PGH2; assay type: functional, tissue-based
T1 sequence (P34978 whole entry): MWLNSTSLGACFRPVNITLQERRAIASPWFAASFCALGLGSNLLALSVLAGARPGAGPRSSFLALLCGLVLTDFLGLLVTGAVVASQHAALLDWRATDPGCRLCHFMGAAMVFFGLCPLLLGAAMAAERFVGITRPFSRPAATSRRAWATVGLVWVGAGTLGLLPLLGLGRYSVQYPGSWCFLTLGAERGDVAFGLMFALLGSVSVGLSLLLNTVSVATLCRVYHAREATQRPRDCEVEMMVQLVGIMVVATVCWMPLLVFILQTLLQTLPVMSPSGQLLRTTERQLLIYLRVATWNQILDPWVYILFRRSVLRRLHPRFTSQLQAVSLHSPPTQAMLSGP

Rattus norvegicus [3] = species on record: Rattus norvegicus; assay: Maximal contraction of rat stomach induced by serotonin; assay type: functional
How it was run: (§1)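 Rat stomach strip; test compound concentration giving 50% of the maximal contraction produced by 3.0 × 10⁻⁷ M serotonin (A50). Where reported as a percentage, value is the maximum contraction seen at the stated test concentration. n = 8.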

Rattus norvegicus [4] = species on record: Rattus norvegicus; assay: Competitive antagonism of 11,9-epoxymethano-PGH2-induced contraction in rat aorta; assay type: functional
Homo sapiens [5] = species on record: Homo sapiens; assay: In vitro inhibition of aggregation of human platelet rich plasma induced by adenosine diphosphate; assay type: functional; conditions: read-out: I50
[6] = target: Thromboxane A2 receptor (Cavia porcellus); assay: Antagonistic activity against Thromboxane A2 receptor in guinea pig trachea in the presence of 11,9-epoxymethano-PGH2; conditions: read-out: pA2 (converted)
Rattus norvegicus [7] = species on record: Rattus norvegicus; assay: Concentration required to elicit 50% of the maximal contraction of rat stomach induced by serotonin; assay type: functional; how it was run: as §1
Rattus norvegicus [8] = species on record: Rattus norvegicus; assay: Maximal contraction of rat stomach induced by serotonin at 30 uM concentration; assay type: functional; how it was run: as §1
Rattus norvegicus [9] = species on record: Rattus norvegicus; assay: Maximal contraction of rat stomach induced by serotonin at 0.1 uM concentration; assay type: functional

SMILES | pIC50 (Homo sapiens [1]) | pIC50 (Homo sapiens [5]) | also measured
O=C(O)CCC/C=C\CC1C2CCC(O2)C1/C=C/[C@@H](O)C1CCCCC1 (some centres undefined) | 6.40 | 6.05 | Contraction (Rattus norvegicus [8]): 9%
C[C@@H](c1ccccc1)[C@H](O)/C=C/[C@@H]1C2CCC(O2)[C@@H]1CC/C=C/CCC(=O)O (some centres undefined) | 4.60 |  | 
C[C@@H](c1ccc(O)c(I)c1)[C@H](O)/C=C/C1C2CCC(O2)C1C/C=C\CCCC(=O)O (some centres undefined) | 6.03 | < 3.00 | 
O=C(O)CCC/C=C\C[C@H]1C2CCC(O2)[C@H]1CNNC(=O)Nc1ccccc1 (some centres undefined) |  |  | Kb (Cavia porcellus): 0.0013 µM; Kb (Rattus norvegicus [4]): 0.00066 µM
C[C@@H](c1ccc(O)cc1)[C@H](O)/C=C/C1C2CCC(O2)C1C/C=C\CCCC(=O)O (some centres undefined) | 6.62 | 3.02 | Contraction (Rattus norvegicus [9]): 21%
C[C@@H](c1ccccc1)[C@H](O)/C=C/[C@@H]1C2CCC(O2)[C@@H]1C/C=C\CCCc1nnn[nH]1 (some centres undefined) | 5.49 |  | 
C[C@H](c1ccccc1)[C@H](O)/C=C/C1C2CCC(O2)[C@H]1C/C=C\CCCC(=O)O (some centres undefined) | 5.51 | < 3.00 | Contraction (Rattus norvegicus [3]): 0%
O=C(O)CCC/C=C\CC1C2CCC(O2)C1/C=C/[C@@H](O)COc1ccccc1 (some centres undefined) |  |  | A50 (Rattus norvegicus [7]): 6 µM

Second part, led by results:

pIC50 (Homo sapiens [1]) | pIC50 (Homo sapiens [5]) | SMILES | also measured
5.42 |  | C[C@@H](c1ccccc1)[C@H](O)/C=C/[C@@H]1C2CCC(O2)[C@@H]1C/C=C\C/C=C/C(=O)O (some centres undefined) | 
6.19 | < 3.00 | C[C@@H](c1ccccc1)[C@H](O)/C=C/C1C2CCC(O2)C1C/C=C\CCCC(=O)O (some centres undefined) | pIC50 [2]: 5.70; Kb (Cavia porcellus): 0.0121 µM; Kb (Thromboxane A2 receptor): 0.00794 µM; Contraction (Rattus norvegicus [3]): 0%; Kb (Rattus norvegicus [4]): 0.0135 µM; Kb [6]: 0.01 µM
5.92 | < 3.00 | O=C(O)CCC/C=C\CC1C2CCC(O2)C1/C=C/[C@@H](O)CCc1ccccc1 (some centres undefined) | A50 (Rattus norvegicus [7]): 3.7 µM
3.59 |  | C[C@@H](c1ccccc1)[C@H](O)/C=C/[C@@H]1C2CCC(O2)[C@@H]1C/C=C\CCC(C)(C)C(=O)O (some centres undefined) | 
5.47 |  | C[C@@H](c1ccccc1)[C@H](O)/C=C/[C@@H]1C2CCC(O2)[C@@H]1C/C=C\COCC(=O)O (some centres undefined) | 
5.96 | < 3.00 | CCCCC(C)(C)[C@H](O)/C=C/C1C2CCC(O2)C1C/C=C\CCCC(=O)O (some centres undefined) | 
4.60 |  | CC(CC/C=C\C[C@H]1C2CCC(O2)[C@H]1/C=C/[C@@H](O)[C@@H](C)c1ccccc1)C(=O)O (some centres undefined) | 
3.14 | < 4.00 | C[C@H](c1ccccc1)[C@H](O)/C=C/C1C2CCC(O2)[C@@H]1C/C=C\CCCC(=O)O (some centres undefined) | 
5.77 | 3.52 | CCCCC[C@H](O)/C=C/C1C2CCC(O2)C1C/C=C\CCCC(=O)O (some centres undefined) | A50 (Rattus norvegicus [7]): 0.4 µM
4.92 |  | CC(C/C=C\C[C@H]1C2CCC(O2)[C@H]1/C=C/[C@@H](O)[C@@H](C)c1ccccc1)CC(=O)O (some centres undefined) | 
